For 4 compounds, SUV results are on record in ChEMBL document CHEMBL1154674, “Synthesis and evaluation of three 18F-labeled aminophenylbenzothiazoles as amyloid imaging agents” (J Med Chem, 2009).

What all share (type): ADME, organism-based, Macaca mulatta
Data set [1] can be described thus: Drug level in normal rhesus monkey pons assessed as standard uptake value at 81.2 MBq, iv after 12 mins by microPET. Particulars: in vivo, 0.2 h.
Data set [2] is described as follows: Drug level in normal rhesus monkey pons assessed as standard uptake value at 81.2 MBq, iv after 17.5 mins by microPET. As to conditions: in vivo.
Data set [3] is described as follows: Drug level in normal rhesus monkey parietal cortex assessed as standard uptake value at 81.2 MBq, iv after 12 mins by microPET. Particulars: in vivo, 0.2 h.
Data set [4] is described as follows: Drug level in normal rhesus monkey parietal cortex assessed as standard uptake value at 81.2 MBq, iv after 27.5 mins by microPET. Particulars: in vivo.
Data set [5] in a line: Drug level in normal rhesus monkey parietal cortex assessed as standard uptake value at 81.2 MBq, iv after 52.5 mins by microPET. As to conditions: in vivo, 0.875 h.
Data set [6] in a line: Drug level in normal rhesus monkey parietal cortex assessed as standard uptake value at 81.2 MBq, iv after 145 mins by microPET. As to conditions: in vivo.
Data set [7] in a line: Drug level in normal rhesus monkey white matter assessed as standard uptake value at 81.2 MBq, iv after 145 mins by microPET. Particulars: in vivo.
Data set [8] can be described thus: Drug level in normal rhesus monkey thalamus assessed as standard uptake value at 81.2 MBq, iv after 4.5 mins by microPET. Particulars: in vivo, 0.075 h.
The nature of data set [9]: Drug level in normal rhesus monkey cerebellum assessed as standard uptake value at 81.2 MBq, iv after 57.5 mins by microPET. As to conditions: in vivo. In outline:
(§1)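 One normal rhesus monkey, each tracer given iv via the vena saphena (81.2, 96.3 or 109.4 MBq), with 1 day between tracer injections. Dynamic brain μPET over 180 min used frames of 5 × 60 s, 5 × 120 s, 9 × 300 s and 12 × 600 s. Images were reconstructed by filtered back projection with a RAMP filter. Regional time-activity curves were expressed as SUV.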

Data set [10] is described as follows: Drug level in normal rhesus monkey frontal cortex assessed as standard uptake value at 81.2 MBq, iv after 2.5 mins by microPET. Particulars: in vivo.
Data set [11] is described as follows: Drug level in normal rhesus monkey cerebellum assessed as standard uptake value at 81.2 MBq, iv after 8 mins by microPET. As to conditions: in vivo. Summed up:
as §1

Data set [12] can be described thus: Drug level in normal rhesus monkey parietal cortex assessed as standard uptake value at 96.3 MBq, iv after 32.5 mins by microPET. Particulars: in vivo.
The nature of data set [13]: Drug level in normal rhesus monkey parietal cortex assessed as standard uptake value at 96.3 MBq, iv after 175 mins by microPET. Particulars: in vivo.
Data set [14] is described as follows: Drug level in normal rhesus monkey thalamus assessed as standard uptake value at 96.3 MBq, iv after 0.5 mins by microPET. Particulars: in vivo.
Data set [15] can be described thus: Drug level in normal rhesus monkey thalamus assessed as standard uptake value at 96.3 MBq, iv after 3.5 mins by microPET. Particulars: in vivo.
Data set [16] in a line: Drug level in normal rhesus monkey thalamus assessed as standard uptake value at 96.3 MBq, iv after 75 mins by microPET. As to conditions: in vivo, 1.25 h.
Data set [17] is described as follows: Drug level in normal rhesus monkey thalamus assessed as standard uptake value at 96.3 MBq, iv after 115 mins by microPET. Particulars: in vivo.
Data set [18] in a line: Drug level in normal rhesus monkey cerebellum assessed as standard uptake value at 96.3 MBq, iv after 0.5 mins by microPET. As to conditions: in vivo. Summed up:
as §1

The nature of data set [19]: Drug level in normal rhesus monkey cerebellum assessed as standard uptake value at 96.3 MBq, iv after 1.5 mins by microPET. Particulars: in vivo, 0.025 h. In outline:
as §1

Data set [20] can be described thus: Drug level in normal rhesus monkey pons assessed as standard uptake value at 96.3 MBq, iv after 22.5 mins by microPET. As to conditions: in vivo, 0.375 h.
Data set [21] in a line: Drug level in normal rhesus monkey pons assessed as standard uptake value at 96.3 MBq, iv after 65 mins by microPET. Particulars: in vivo.
Data set [22] in a line: Drug level in normal rhesus monkey cerebellum assessed as standard uptake value at 96.3 MBq, iv after 165 mins by microPET. Particulars: in vivo, 2.75 h. Summed up: as §1
Data set [23] is described as follows: Drug level in normal rhesus monkey frontal cortex assessed as standard uptake value at 96.3 MBq, iv after 3.5 mins by microPET. As to conditions: in vivo.
Data set [24] can be described thus: Drug level in normal rhesus monkey frontal cortex assessed as standard uptake value at 96.3 MBq, iv after 8 mins by microPET. Particulars: in vivo.
Data set [25] in a line: Drug level in normal rhesus monkey thalamus assessed as standard uptake value at 109.4 MBq, iv after 129 mins by microPET. As to conditions: in vivo, 2.15 h.
A short description of data set [26]: Drug level in normal rhesus monkey pons assessed as standard uptake value at 109.4 MBq, iv after 1.5 mins by microPET. Particulars: in vivo, 0.025 h.
Data set [27] can be described thus: Drug level in normal rhesus monkey pons assessed as standard uptake value at 109.4 MBq, iv after 27.5 mins by microPET. Particulars: in vivo.
Data set [28] can be described thus: Drug level in normal rhesus monkey pons assessed as standard uptake value at 109.4 MBq, iv after 105 mins by microPET. Particulars: in vivo, 1.75 h.
Data set [29] is described as follows: Drug level in normal rhesus monkey pons assessed as standard uptake value at 109.4 MBq, iv after 123 mins by microPET. Particulars: in vivo, 2.05 h.
A short description of data set [30]: Drug level in normal rhesus monkey frontal cortex assessed as standard uptake value at 109.4 MBq, iv after 0.625 mins by microPET. As to conditions: in vivo, 38 s.
Data set [31] is described as follows: Drug level in normal rhesus monkey frontal cortex assessed as standard uptake value at 109.4 MBq, iv after 63 mins by microPET. As to conditions: in vivo, 1.05 h.
Data set [32] can be described thus: Drug level in normal rhesus monkey thalamus assessed as standard uptake value at 109.4 MBq, iv after 52.5 mins by microPET. Particulars: in vivo, 0.875 h.
Data set [33] is described as follows: Drug level in normal rhesus monkey thalamus assessed as standard uptake value at 109.4 MBq, iv after 69 mins by microPET. Particulars: in vivo, 1.15 h.
The nature of data set [34]: Drug level in normal rhesus monkey white matter assessed as standard uptake value at 109.4 MBq, iv after 52.5 mins by microPET. As to conditions: in vivo, 0.875 h.
Data set [35] can be described thus: Drug level in normal rhesus monkey frontal cortex assessed as standard uptake value at 152.9 MBq, iv after 27.5 mins by microPET. Particulars: in vivo. Summed up: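 Single normal rhesus monkey; tracer given iv via the vena saphena, 1 day apart from the other tracer injections. Dynamic μPET ran 90 min (5×60 s, 5×120 s, 9×300 s, 3×600 s). Images were reconstructed by filtered back projection with a RAMP filter. Regional time-activity curves were expressed as SUV.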

A short description of data set [36]: Drug level in normal rhesus monkey white matter assessed as standard uptake value at 152.9 MBq, iv after 42.5 mins by microPET. As to conditions: in vivo.
Data set [37] in a line: Drug level in normal rhesus monkey thalamus assessed as standard uptake value at 152.9 MBq, iv after 42.5 mins by microPET. As to conditions: in vivo.
Data set [38] can be described thus: Drug level in normal rhesus monkey thalamus assessed as standard uptake value at 152.9 MBq, iv after 65 mins by microPET. As to conditions: in vivo.
Data set [39] is described as follows: Drug level in normal rhesus monkey parietal cortex assessed as standard uptake value at 152.9 MBq, iv after 10 mins by microPET. Particulars: in vivo.
The nature of data set [40]: Drug level in normal rhesus monkey parietal cortex assessed as standard uptake value at 152.9 MBq, iv after 65 mins by microPET. As to conditions: in vivo.

For the compound `CNc1ccc2nc(-c3ccc([18F])cc3)sc2c1`, the SUV in [1] came to 5.701; in data set [2], 5.124; in [3], 4.756; in data set [4], 4.303; in [5] it was 3.552; in data set [6] it was 2.565. The SUV is 3.888 in data set [7]; 4.054 in data set [8]; 2.522 in [9]; 4.284 in data set [10]; 2.781 in data set [11].

As to `CN(C)c1ccc2nc(-c3ccc([18F])cc3)sc2c1`, the SUV in data set [12] is 1.9; in [13], 1.17; in data set [14] it was 0.63; in data set [15], 2; in [16] it was 2.19; in data set [17], 2.14. For the same compound, the SUV in data set [18] is 0.54; in data set [19], 1.17; in [20], 1.78; in [21], 1.83; in [22], 0.79; in data set [23], 1.39. Further, in data set [24], the SUV is 1.98.

For the compound `Nc1ccc2nc(-c3ccc([18F])cc3)sc2c1`, the SUV in [25] is 4.43; in data set [26], 2.87; in [27] it was 4.78; in data set [28] it was 4.79; in [29] it was 4.99; in [30], 1.15. Besides, the SUV in [31] is listed as 4.56; in [32], 5.41; in data set [33], 5.32; in [34] it was 3.54.

`[11CH3]Nc1ccc(-c2nc3ccc(O)cc3s2)cc1` [PITTSBURGH COMPOUND B]: the SUV in data set [35] worked out at 1.215; in [36], 1.04; in [37], 1.223; in data set [38] it was 0.85; in data set [39] it was 2.18; in data set [40] it was 0.69.
